Laboratory results from ChEMBL document CHEMBL4251743, “Absolute Configuration and Pharmacology of the Poison Frog Alkaloid Phantasmidine” (J Nat Prod, 2018).
Active and inactive are the calls of the source. The calls are words filed in the database; no cut-off is given here.

How the values were obtained:
[1] = biological target: Neuronal acetylcholine receptor; alpha3/beta4 (Rattus norvegicus) (UniProt P04757+P12392); experiment: Agonist activity at rat alpha3beta4 nAChR by cell-based rubidium flux assay relative to 100 uM nicotine
Procedure, shortened: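 Stably transfected cells expressing rat α3β4 or human α4β2 nAChR were used near confluence. They were preloaded with 86Rb+, washed, stimulated with test agonist, and the medium was separated before lysis. Efflux was taken as medium counts over total counts. […] Results are the mean ± SEM of 3–4 independent experiments.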

[2] = biological target: T1, Neuronal acetylcholine receptor; alpha4/beta2 (Homo sapiens, UniProt P17787+P43681); experiment: Agonist activity at human alpha4beta2 nAChR by cell-based rubidium flux assay relative to 100 uM nicotine
Procedure, shortened: (§1)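 Stably transfected cells expressing rat α3β4 or human α4β2 nAChR were used near confluence. They were preloaded with 86Rb+, washed, stimulated with test agonist, and the medium was separated before lysis. Efflux was taken as medium counts over total counts. Results are the mean ± SEM of 3–4 independent experiments.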

Mus musculus [3] = experiment: Toxicity in iv dosed Swiss-Webster mouse; assay type: organism-based; conditions: in vivo
Procedure, shortened: (§2)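 Weanling male White Swiss-Webster mice (15–20 g) were fasted for 12 h. Compound in physiological buffered saline was given intravenously via the tail vein. Mice were then returned to their pens for observation of signs.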

[4] = biological target: T2, Neuronal acetylcholine receptor; alpha3/beta4 (Rattus norvegicus, UniProt P04757+P12392); experiment: Displacement of [3H]epibatidine from alpha3beta4 nAChR (unknown origin) expressed in HEK cell membranes after 4 hrs by liquid scintillation counting method
Procedure, shortened: (§3)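 Incubation was 4 h at room temperature, followed by rapid filtration, washing and liquid scintillation counting. Nonspecific binding was defined with 300 μM nicotine. Values are the mean ± SEM of four measurements.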

[5] = biological target: T3, Neuronal acetylcholine receptor; alpha4/beta2 (Rattus norvegicus, UniProt P09483+P12390); experiment: Displacement of [3H]epibatidine from alpha4beta2 nAChR (unknown origin) expressed in HEK cell membranes after 4 hrs by liquid scintillation counting method; procedure, shortened: as §3
[6] = biological target: T4, Neuronal acetylcholine receptor subunit alpha-7 (Rattus norvegicus, UniProt Q05941); experiment: Displacement of [3H]epibatidine from alpha7 nAChR (unknown origin) expressed in HEK cell membranes after 4 hrs by liquid scintillation counting method; procedure, shortened: as §3
Homo sapiens [7] = species on record: Homo sapiens; experiment: Selectivity ratio of Ki for displacement of [3H]epibatidine from alpha3beta4 nAChR (unknown origin) expressed in HEK cell membranes to Ki for displacement of [3H]epibatidine from alpha4beta2 nAChR (unknown origin) expressed in HEK cell membranes
[8] = biological target: Neuronal acetylcholine receptor; experiment: Displacement of [3H]epibatidine from rat forebrain nAChR after 4 hrs by liquid scintillation counting method; procedure, shortened: as §3
[9] = biological target: T2, Neuronal acetylcholine receptor; alpha3/beta4; experiment: Agonist activity at rat alpha3beta4 nAChR by cell-based rubidium flux assay; procedure, shortened: as §1
[10] = biological target: T1, Neuronal acetylcholine receptor; alpha4/beta2; experiment: Agonist activity at human alpha4beta2 nAChR by cell-based rubidium flux assay; procedure, shortened: as §1
Homo sapiens [11] = species on record: Homo sapiens; experiment: Selectivity ratio of EC50 for agonist activity at rat alpha3beta4 nAChR (unknown origin) to EC50 for agonist activity at alpha4beta2 nAChR (unknown origin)
[12] = biological target: Neuronal acetylcholine receptor; alpha3/beta2 (Rattus norvegicus, UniProt P04757+P12390); experiment: Agonist activity at rat alpha3beta2 expressed in Xenopus oocytes at -60 mV holding potential by electrophysiology method; assay type: cell-based
Procedure, shortened: (§4)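 Defolliculated X. laevis oocytes were injected with about 50 nL of rat subunit mRNA at 1 μg/μL. For α3β2 and α4β2 the subunits were mixed 1:1. Recording was by two-electrode voltage clamp at −60 mV and about 24 °C, with perfusion in HEPES-buffered NaCl/KCl/CaCl2/MgCl2. Agonist was applied for 3–4 s every 4–5 min. Peak currents were normalised to 1 mM ACh (nAChR) or 10 μM mCPBG (5-HT3A) and fitted to the Hill equation.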

[13] = biological target: T5, Neuronal acetylcholine receptor; alpha3/beta2 (Rattus norvegicus) (UniProt P04757+P12390); experiment: Agonist activity at rat alpha3beta2 expressed in Xenopus oocytes at -60 mV holding potential by electrophysiology method relative to acetylcholine; assay type: cell-based; procedure, shortened: as §4
[14] = biological target: T3, Neuronal acetylcholine receptor; alpha4/beta2; experiment: Agonist activity at rat alpha4beta2 expressed in Xenopus oocytes at -60 mV holding potential by electrophysiology method; assay type: cell-based; procedure, shortened: as §4
[15] = biological target: T6, Neuronal acetylcholine receptor; alpha4/beta2 (Rattus norvegicus) (UniProt P09483+P12390); experiment: Agonist activity at rat alpha4beta2 expressed in Xenopus oocytes at -60 mV holding potential by electrophysiology method relative to acetylcholine; assay type: cell-based; procedure, shortened: as §4
[16] = biological target: T4, Neuronal acetylcholine receptor subunit alpha-7; experiment: Agonist activity at rat alpha7 nAChR expressed in Xenopus oocytes at -60 mV holding potential by electrophysiology method; assay type: cell-based; procedure, shortened: as §4
[17] = biological target: Neuronal acetylcholine receptor subunit alpha-7 (Rattus norvegicus) (UniProt Q05941); experiment: Agonist activity at rat alpha7 nAChR expressed in Xenopus oocytes at -60 mV holding potential by electrophysiology method relative to acetylcholine; assay type: cell-based; procedure, shortened: as §4
[18] = biological target: T7, 5-hydroxytryptamine receptor 3A (Rattus norvegicus, UniProt P35563); experiment: Agonist activity at rat 5HT3A expressed in Xenopus oocytes at -60 mV holding potential by electrophysiology method; assay type: cell-based; procedure, shortened: as §4
T7 sequence (P35563 whole entry): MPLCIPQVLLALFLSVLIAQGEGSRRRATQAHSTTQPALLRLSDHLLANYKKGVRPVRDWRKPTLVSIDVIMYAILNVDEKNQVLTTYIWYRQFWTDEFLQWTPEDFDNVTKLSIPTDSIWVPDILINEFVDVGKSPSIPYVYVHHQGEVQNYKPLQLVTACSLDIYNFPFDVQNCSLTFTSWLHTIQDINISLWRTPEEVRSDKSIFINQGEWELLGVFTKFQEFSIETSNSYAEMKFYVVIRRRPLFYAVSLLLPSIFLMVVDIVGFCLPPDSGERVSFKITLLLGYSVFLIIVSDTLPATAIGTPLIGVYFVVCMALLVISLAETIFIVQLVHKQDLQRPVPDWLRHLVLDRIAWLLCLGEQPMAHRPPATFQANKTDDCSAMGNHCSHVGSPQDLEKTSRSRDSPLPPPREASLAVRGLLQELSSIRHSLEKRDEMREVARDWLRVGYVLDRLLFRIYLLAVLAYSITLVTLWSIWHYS

[19] = biological target: T8, 5-hydroxytryptamine receptor 3A (Rattus norvegicus) (UniProt P35563); experiment: Agonist activity at rat 5HT3A expressed in Xenopus oocytes at -60 mV holding potential by electrophysiology method relative to metachlorophenylbiguanide; assay type: cell-based; procedure, shortened: as §4
T8 sequence (whole entry): T7 sequence (P35563 whole entry)

[20] = biological target: T5, Neuronal acetylcholine receptor; alpha3/beta2 (Rattus norvegicus); experiment: Agonist activity at rat alpha3beta2 expressed in Xenopus oocytes at 10 nM at -60 mV holding potential in presence of dihydro-beta-erythroidine by electrophysiology method; assay type: cell-based
[21] = biological target: T6, Neuronal acetylcholine receptor; alpha4/beta2 (Rattus norvegicus); experiment: Agonist activity at rat alpha4beta2 expressed in Xenopus oocytes at 10 nM at -60 mV holding potential in presence of dihydro-beta-erythroidine by electrophysiology method; assay type: cell-based
[22] = biological target: Neuronal acetylcholine receptor subunit alpha-7 (Rattus norvegicus) (UniProt Q05941); experiment: Agonist activity at rat alpha7 nAChR expressed in Xenopus oocytes at 10 uM at -60 mV holding potential by electrophysiology method in presence of methyllycaconitine; assay type: cell-based
[23] = biological target: T8, 5-hydroxytryptamine receptor 3A (Rattus norvegicus); experiment: Agonist activity at rat 5HT3A expressed in Xenopus oocytes at 100 uM at -60 mV holding potential in presence of tropisetron by electrophysiology method; assay type: cell-based
Procedure, shortened: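 Oocytes expressing rat 5-HT3A were held at −60 mV under two-electrode voltage clamp. Tropisetron (30 nM) was pre-applied for 2 min before 100 μM agonist was applied, with n=4.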

Rattus norvegicus = species on record: Rattus norvegicus; experiment: Selectivity ratio of EC50 for rat alpha7 nAChR expressed in Xenopus oocytes to EC50 rat alpha4beta2 expressed in Xenopus oocytes; assay type: cell-based
Mus musculus [24] = experiment: Toxicity in Swiss-Webster mouse assessed as piloerection at 40 ug/kg, iv; assay type: organism-based; conditions: in vivo, 0.04 mg/kg; procedure, shortened: as §2
Mus musculus [25] = experiment: Toxicity in Swiss-Webster mouse assessed as elevated respiration at 40 ug/kg, iv; assay type: organism-based; conditions: in vivo, 0.04 mg/kg; procedure, shortened: as §2
Mus musculus [26] = experiment: Toxicity in Swiss-Webster mouse assessed as piloerection at 40 ug/kg, iv measured within 1 min; assay type: organism-based; conditions: in vivo, 0.04 mg/kg; procedure, shortened: as §2
Mus musculus [27] = experiment: Toxicity in Swiss-Webster mouse assessed as elevated respiration at 40 ug/kg, iv measured within 1 min; assay type: organism-based; conditions: in vivo, 0.04 mg/kg; procedure, shortened: as §2
Mus musculus [28] = experiment: Toxicity in Swiss-Webster mouse assessed as piloerection at 50 ug/kg, iv; assay type: organism-based; conditions: in vivo, 0.05 mg/kg; procedure, shortened: as §2
Mus musculus [29] = experiment: Toxicity in Swiss-Webster mouse assessed as elevated respiration at 50 ug/kg, iv; assay type: organism-based; conditions: in vivo, 0.05 mg/kg; procedure, shortened: as §2
Mus musculus [30] = experiment: Toxicity in Swiss-Webster mouse assessed as hyperactivity at 50 ug/kg, iv; assay type: organism-based; conditions: in vivo, 0.05 mg/kg; procedure, shortened: as §2
Mus musculus [31] = experiment: Toxicity in Swiss-Webster mouse assessed as death at 50 ug/kg, iv measured within 30 secs; assay type: organism-based; conditions: in vivo, 0.05 mg/kg, 0.5 min; procedure, shortened: as §2
Mus musculus [32] = experiment: Toxicity in Swiss-Webster mouse assessed as tonic-clonic seizures at 50 ug/kg, iv measured within 30 secs; assay type: organism-based; conditions: in vivo, 0.05 mg/kg, 0.5 min; procedure, shortened: as §2
Mus musculus [33] = experiment: Toxicity in iv dosed albino mouse measured after 1 hr; assay type: organism-based; conditions: in vivo
Mus musculus [34] = experiment: Toxicity in Swiss-Webster mouse assessed as piloerection at 10 mg/kg, iv; assay type: organism-based; conditions: in vivo; procedure, shortened: as §2
Mus musculus [35] = experiment: Toxicity in Swiss-Webster mouse assessed as elevated respiration at 10 mg/kg, iv; assay type: organism-based; conditions: in vivo; procedure, shortened: as §2
Mus musculus [36] = experiment: Toxicity in Swiss-Webster mouse assessed as hyperactivity at 10 mg/kg, iv; assay type: organism-based; conditions: in vivo; procedure, shortened: as §2

Sequence of Neuronal acetylcholine receptor subunit alpha-7 (Rattus norvegicus) (Q05941 whole entry): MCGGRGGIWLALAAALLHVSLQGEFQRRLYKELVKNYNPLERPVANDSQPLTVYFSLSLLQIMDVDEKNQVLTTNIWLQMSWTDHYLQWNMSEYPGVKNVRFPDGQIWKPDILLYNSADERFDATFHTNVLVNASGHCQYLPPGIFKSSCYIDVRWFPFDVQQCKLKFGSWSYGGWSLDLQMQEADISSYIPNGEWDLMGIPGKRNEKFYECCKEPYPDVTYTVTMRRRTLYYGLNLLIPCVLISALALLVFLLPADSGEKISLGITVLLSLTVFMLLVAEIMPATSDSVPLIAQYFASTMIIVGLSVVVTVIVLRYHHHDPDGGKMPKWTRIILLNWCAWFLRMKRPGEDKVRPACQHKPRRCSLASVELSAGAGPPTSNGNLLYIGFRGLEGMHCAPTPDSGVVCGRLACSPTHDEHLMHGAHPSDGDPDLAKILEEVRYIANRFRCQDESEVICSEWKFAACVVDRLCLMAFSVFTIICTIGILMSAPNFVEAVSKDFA
T4 sequence (Q05941 whole entry): as above
T3 sequence (P09483 whole entry): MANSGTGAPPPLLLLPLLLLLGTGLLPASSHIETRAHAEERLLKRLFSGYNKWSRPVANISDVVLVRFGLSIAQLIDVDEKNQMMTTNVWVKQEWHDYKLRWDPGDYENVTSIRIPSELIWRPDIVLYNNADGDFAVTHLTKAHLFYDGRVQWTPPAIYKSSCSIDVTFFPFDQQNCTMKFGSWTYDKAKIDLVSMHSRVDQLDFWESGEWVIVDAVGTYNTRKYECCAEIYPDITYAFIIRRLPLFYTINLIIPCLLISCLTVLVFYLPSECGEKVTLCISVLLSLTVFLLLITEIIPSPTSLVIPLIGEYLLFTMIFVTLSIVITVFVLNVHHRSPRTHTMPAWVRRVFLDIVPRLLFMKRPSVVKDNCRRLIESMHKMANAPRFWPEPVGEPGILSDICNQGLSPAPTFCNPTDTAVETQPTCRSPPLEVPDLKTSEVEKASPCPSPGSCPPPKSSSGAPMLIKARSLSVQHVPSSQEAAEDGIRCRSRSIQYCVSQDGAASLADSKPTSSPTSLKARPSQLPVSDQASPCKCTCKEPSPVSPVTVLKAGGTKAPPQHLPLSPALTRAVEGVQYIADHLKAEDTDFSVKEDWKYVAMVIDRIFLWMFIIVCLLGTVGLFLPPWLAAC
T3 sequence (P12390 whole entry): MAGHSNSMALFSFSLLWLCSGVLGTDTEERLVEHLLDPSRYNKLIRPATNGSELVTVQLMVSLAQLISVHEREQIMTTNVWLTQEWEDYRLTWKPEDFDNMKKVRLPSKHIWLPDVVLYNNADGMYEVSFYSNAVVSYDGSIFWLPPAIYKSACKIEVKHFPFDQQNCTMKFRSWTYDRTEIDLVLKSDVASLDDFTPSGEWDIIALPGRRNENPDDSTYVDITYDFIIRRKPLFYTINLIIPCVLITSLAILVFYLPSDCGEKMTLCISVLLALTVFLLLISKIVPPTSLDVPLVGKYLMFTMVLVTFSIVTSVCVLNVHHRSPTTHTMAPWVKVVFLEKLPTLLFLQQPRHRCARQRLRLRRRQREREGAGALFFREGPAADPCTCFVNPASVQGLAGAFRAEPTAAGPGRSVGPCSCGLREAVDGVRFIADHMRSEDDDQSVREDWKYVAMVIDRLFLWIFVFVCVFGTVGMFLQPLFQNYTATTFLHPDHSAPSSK
T1 sequence (P17787 whole entry): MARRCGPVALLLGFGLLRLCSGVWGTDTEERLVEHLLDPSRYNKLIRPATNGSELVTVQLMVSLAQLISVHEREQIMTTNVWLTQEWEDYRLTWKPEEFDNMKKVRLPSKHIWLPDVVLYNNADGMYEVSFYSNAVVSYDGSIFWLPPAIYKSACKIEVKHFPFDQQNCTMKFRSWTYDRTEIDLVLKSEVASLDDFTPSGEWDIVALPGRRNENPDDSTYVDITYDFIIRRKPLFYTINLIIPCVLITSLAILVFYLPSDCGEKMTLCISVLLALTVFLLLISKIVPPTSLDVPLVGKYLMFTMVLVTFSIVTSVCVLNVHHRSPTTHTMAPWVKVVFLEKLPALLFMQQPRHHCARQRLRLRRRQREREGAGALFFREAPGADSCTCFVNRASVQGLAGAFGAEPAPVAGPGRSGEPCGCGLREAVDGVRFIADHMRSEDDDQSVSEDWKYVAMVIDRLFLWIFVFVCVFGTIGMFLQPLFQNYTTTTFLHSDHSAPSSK
T1 sequence (P43681 whole entry): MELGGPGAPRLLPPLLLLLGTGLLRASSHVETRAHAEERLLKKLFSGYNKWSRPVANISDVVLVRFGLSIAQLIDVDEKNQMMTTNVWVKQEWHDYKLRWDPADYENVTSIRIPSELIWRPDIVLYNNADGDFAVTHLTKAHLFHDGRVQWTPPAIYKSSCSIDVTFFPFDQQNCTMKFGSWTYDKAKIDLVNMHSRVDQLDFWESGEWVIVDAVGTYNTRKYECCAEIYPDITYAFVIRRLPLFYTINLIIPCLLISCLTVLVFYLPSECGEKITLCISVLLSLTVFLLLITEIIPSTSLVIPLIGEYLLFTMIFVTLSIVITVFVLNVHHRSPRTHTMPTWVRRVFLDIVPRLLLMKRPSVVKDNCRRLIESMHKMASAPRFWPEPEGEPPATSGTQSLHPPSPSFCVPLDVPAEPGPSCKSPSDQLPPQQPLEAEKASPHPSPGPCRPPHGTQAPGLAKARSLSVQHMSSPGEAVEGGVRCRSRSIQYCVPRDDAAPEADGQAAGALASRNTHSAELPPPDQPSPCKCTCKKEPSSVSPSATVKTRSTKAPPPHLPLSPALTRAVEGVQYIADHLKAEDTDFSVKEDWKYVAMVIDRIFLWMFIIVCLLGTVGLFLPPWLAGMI
T2 sequence (P04757 whole entry): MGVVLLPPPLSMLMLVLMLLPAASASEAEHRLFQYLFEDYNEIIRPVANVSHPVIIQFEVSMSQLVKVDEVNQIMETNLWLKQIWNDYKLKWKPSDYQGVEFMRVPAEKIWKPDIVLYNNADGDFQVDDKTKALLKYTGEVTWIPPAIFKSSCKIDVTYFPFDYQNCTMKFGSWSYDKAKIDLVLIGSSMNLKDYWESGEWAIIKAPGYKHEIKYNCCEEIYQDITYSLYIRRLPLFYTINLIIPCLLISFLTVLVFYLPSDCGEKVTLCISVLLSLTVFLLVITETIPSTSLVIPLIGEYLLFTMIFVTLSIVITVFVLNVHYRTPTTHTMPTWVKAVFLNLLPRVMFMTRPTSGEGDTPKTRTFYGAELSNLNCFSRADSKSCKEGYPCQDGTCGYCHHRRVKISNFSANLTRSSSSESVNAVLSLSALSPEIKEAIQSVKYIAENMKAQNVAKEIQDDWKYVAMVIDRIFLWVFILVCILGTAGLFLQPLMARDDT
T2 sequence (P12392 whole entry): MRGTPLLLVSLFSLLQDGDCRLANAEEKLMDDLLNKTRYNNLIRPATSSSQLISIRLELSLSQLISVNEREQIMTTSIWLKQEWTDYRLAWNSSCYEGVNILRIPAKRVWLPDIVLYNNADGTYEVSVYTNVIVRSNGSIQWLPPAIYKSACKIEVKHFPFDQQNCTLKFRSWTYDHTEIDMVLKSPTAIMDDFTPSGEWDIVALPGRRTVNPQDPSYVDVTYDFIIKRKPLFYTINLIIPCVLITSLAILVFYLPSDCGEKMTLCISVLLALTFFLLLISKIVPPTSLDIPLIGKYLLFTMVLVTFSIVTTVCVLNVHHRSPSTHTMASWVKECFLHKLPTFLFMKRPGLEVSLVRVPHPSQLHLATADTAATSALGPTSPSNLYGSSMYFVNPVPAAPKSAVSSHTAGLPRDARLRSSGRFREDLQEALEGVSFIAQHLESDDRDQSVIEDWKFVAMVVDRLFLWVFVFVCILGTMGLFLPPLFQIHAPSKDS
Sequence of Neuronal acetylcholine receptor; alpha3/beta2 (P04757 whole entry, the tested form may be a part): as the sequence (P04757 whole entry) above
Sequence of Neuronal acetylcholine receptor; alpha3/beta2 (P12390 whole entry, the tested form may be a part): as the sequence (P12390 whole entry) above

Clc1ccc(C2CC3CCC2N3)cn1 (racemic) [EPIBATIDINE]
Emax [1]: 114%
Emax [2]: 135%
LD50 (Mus musculus [3]): 0.0015 mg/kg

Clc1ccc2c(n1)OC13CCC1NCC23 (racemic)
Ki [4]: 11 nM
Ki [5]: 0.35 nM
Ki [6]: 5.4 nM
Ratio Ki (Homo sapiens [7]): 31
Ki [8]: 1.1 nM
EC50 [9]: 750 nM
Emax [1]: 91%
EC50 [10]: 200 nM
Emax [2]: 42%
Ratio EC50 (Homo sapiens [11]): 3.7
EC50 [12]: 19000 nM
Imax [13]: 0.25%
EC50 [14]: 3.1 nM
Imax [15]: 0.32%
EC50 [16]: 9900 nM
Imax [17]: 1.08%
EC50 [18]: 29000 nM
Imax [19]: 0.79%
Activity [20]: inactive
Activity [21]: inactive
Activity [22]: inactive
Activity [23]: inactive
LD50 (Mus musculus [3]): 0.27 mg/kg
Ratio EC50 (Rattus norvegicus): 3200

Clc1ccc2c(n1)O[C@]13CC[C@H]1NC[C@H]23
Ki [4]: 9.1 nM
Ki [5]: 0.27 nM
Ki [6]: 4.4 nM
Ratio Ki (Homo sapiens [7]): 34
Ki [8]: 0.87 nM
EC50 [9]: 570 nM
Emax [1]: 91%
EC50 [10]: 200 nM
Emax [2]: 45%
Ratio EC50 (Homo sapiens [11]): 2.9
EC50 [14]: 1.5 nM
Imax [15]: 0.37%
EC50 [16]: 4000 nM
Imax [17]: 1.1%
LD50 (Mus musculus [3]): 0.072 mg/kg
Activity (Mus musculus [24]): Toxic
Activity (Mus musculus [25]): Toxic
Activity (Mus musculus [26]): Non-Toxic
Activity (Mus musculus [27]): Non-Toxic
Activity (Mus musculus [28]): Toxic
Activity (Mus musculus [29]): Toxic
Activity (Mus musculus [30]): Toxic
Activity (Mus musculus [31]): Toxic
Activity (Mus musculus [32]): Toxic

CN1CCC[C@H]1c1ccccc1
EC50 [10]: 2100 nM
LD50 (Mus musculus [33]): 0.3 mg/kg

Clc1ccc2c(n1)O[C@@]13CC[C@@H]1NC[C@@H]23 [PHANTASMIDINE]
Ki [4]: 390 nM
Ki [5]: 12 nM
Ki [6]: 130 nM
Ratio Ki (Homo sapiens [7]): 33
Ki [8]: 29 nM
EC50 [9]: 27000 nM
Emax [1]: 53%
EC50 [10]: 56000 nM
Emax [2]: 110%
Ratio EC50 (Homo sapiens [11]): 0.49
EC50 [14]: 45 nM
Imax [15]: 0.43%
EC50 [16]: 21000 nM
Imax [17]: 1.02%
LD50 (Mus musculus [3]): > 10 mg/kg
Activity (Mus musculus [34]): Toxic
Activity (Mus musculus [35]): Toxic
Activity (Mus musculus [36]): Toxic

O=c1cccc2n1C[C@@H]1CNC[C@H]2C1 [CYTISINICLINE]
LD50 (Mus musculus [33]): 1.73 mg/kg
